This is an account of results in article PMC6954317 (Bioorganic chemistry, 2019).

In one test the target is SphK1 (Homo sapiens, UniProt Q9NYA1). As to the kind of experiment: SphK1 inhibition, fluorometric assay with NBD-sphingosine as substrate. The test is classed as biochemical. Summed up: (§1)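 Recombinant SphK1 or SphK2 at 100 nM in 30 mM Tris-HCl pH 7.4 with 150 mM NaCl, 10% glycerol, 0.05% Triton X-100 and 1% DMSO. Test compounds were dissolved in DMSO and screened at 650 μM; actives were then tested at several concentrations to derive IC50. NBD-sphingosine-1-phosphate formation was read by fluorescence (ex 550 nm, em 584 nm) at 37 °C.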
Sequence of SphK1 (Q9NYA1 whole entry): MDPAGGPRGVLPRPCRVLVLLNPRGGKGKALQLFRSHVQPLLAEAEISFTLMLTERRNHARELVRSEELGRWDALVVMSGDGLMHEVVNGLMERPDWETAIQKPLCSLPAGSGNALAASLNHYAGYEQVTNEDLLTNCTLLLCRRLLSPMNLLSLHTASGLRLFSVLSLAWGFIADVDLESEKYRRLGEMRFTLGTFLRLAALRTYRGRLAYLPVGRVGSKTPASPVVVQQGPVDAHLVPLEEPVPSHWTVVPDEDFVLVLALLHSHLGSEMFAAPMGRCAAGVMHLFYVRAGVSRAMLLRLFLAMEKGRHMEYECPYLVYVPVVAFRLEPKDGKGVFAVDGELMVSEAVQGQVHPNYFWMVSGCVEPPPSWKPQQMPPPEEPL

For test [1], the target named is T1, SphK2 (Homo sapiens, UniProt Q9NRA0).
T1 sequence (Q9NRA0 1-654): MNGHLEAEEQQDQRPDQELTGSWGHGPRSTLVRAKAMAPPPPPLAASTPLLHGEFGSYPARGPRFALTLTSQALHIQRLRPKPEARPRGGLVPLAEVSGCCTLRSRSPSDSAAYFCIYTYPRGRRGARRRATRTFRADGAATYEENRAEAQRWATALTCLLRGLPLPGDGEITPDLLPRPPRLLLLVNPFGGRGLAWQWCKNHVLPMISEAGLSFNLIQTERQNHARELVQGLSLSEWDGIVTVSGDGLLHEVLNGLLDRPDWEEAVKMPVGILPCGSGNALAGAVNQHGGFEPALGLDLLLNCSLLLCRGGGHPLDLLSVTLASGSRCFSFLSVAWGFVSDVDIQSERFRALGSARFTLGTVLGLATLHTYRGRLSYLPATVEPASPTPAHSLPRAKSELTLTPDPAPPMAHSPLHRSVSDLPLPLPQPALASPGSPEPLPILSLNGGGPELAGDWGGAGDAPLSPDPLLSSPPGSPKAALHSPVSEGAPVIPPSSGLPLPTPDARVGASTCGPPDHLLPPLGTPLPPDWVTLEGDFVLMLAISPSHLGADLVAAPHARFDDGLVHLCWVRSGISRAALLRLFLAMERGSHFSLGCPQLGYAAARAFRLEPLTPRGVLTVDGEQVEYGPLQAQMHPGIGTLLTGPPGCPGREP
As to the kind of experiment: SphK2 inhibition, fluorometric assay with NBD-sphingosine as substrate. It counts as biochemical. Particulars: read-out: IC50 for SphK2; 100 nM recombinant SphK2, NBD-sphingosine, 37 °C. Summed up:
as §1

Test [2] deals with T1, SphK2. As to conditions: read-out: inhibitory effect reported for K145 on SphK2; cited from earlier work.

Where two headings read alike, the source gives them in different places.

On to `COc1cc2cc(CNc3ccc(Nc4nccc(-c5ccc6ccccc6c5)n4)cc3)c(=O)[nH]c2cc1OC` [16b, 6,7-dimethoxy-3-(((4-((4-(naphthalen-2-yl)pyrimidin-2-yl)amino)phenyl)amino)methyl)quinolin −2(1H)-one], for which the IC50 on SphK1 came out at 18.7 µM.
As for `O=c1[nH]c2cc(O)c(O)cc2cc1CNc1ccc(Nc2nccc(-c3ccc4ccccc4c3)n2)cc1` [19b, 6,7-dihydroxy-3-(((4-((4-(naphthalene-2-yl)pyrimidin-2-yl)amino)phenyl)amino)methyl)quinolin-2(1H)-one], on SphK1, the IC50 worked out at 15.7 µM.
For the compound “3-((4-(4-chlorophenyl)pyrimidin-2-yl)-1-yl)oxymethyl) quinolin-2(1H)-ones [compound 9]”, the IC50 on SphK2 [1] amounted to 18.2 µM.
`COc1ccc2[nH]c(=O)c(/C=C/C(=O)c3ccc(Nc4nccc(-c5ccc(Cl)cc5)n4)cc3)cc2c1` [11a, (E)-3-(3-(4-((4-(4-chlorophenyl)pyrimidin-2-yl)amino)phenyl)-3-oxoprop-1-en-1-yl)-6-methoxyquinolin-2(1H)-one] displayed an IC50 at SphK1 of 28.2 µM.
Consider `CCCCOc1ccc(CCC=C2SC(=O)N(CCN)C2=O)cc1` [K145, 3-(2-amino-ethyl)-5-[3-(4-butoxyl-phenyl)-propylidene]-thiazolidine-2,4-dione], for which the IC50 at SphK2 [2] is 4.3 µM.
In the case of `COc1ccc2[nH]c(=O)c(/C=C/C(=O)c3ccc(Nc4nccc(-c5ccc6ccccc6c5)n4)cc3)cc2c1` [11b, (E)-6-methoxy-3-(3-(4-((4-(naphthalen-2-yl)pyrimidin-2-yl)amino)phenyl)-3-oxoprop-1-en-1-yl)quinolin-2(1H)-one], at SphK1 (in words), the “selectivity SphK1 versus SphK2” value is given as “selective inhibitory effect on SphK1”.
For the compound `Oc1ccc(Nc2nccc(-c3ccc(Cl)cc3)n2)cc1` [4a, 4-((4-(4-chlorophenyl)pyrimidin-2-yl)amino)phenol], the IC50 against SphK1 worked out at 43.9 µM.
The compound `COc1cc2cc(CNc3ccc(Nc4nccc(-c5ccc(Cl)cc5)n4)cc3)c(=O)[nH]c2cc1OC` [16a, 3-(((4-((4-(4-chlorophenyl)pyrimidin-2-yl)amino)phenyl)amino)methyl)-6,7-dimethoxyquinolin-2(1H)-one] showed an IC50 at SphK1 of 59.1 µM.
